Sampled rows, rich in hits. Any-hit rate of the full collection: about 4.7%.
Jurkat NFkB inh = lowers PMA/ionomycin-induced NF-kB signal in Jurkat cells | PMA/ionomycin-induced NF-kB luciferase reporter, luminescence | inhibition, % at 4 µM | actives 0.53% (n = 330,000) | AID 435003; in the data active = inhibition above about 50%
697 NFkB inh = inhibitors of the PMA/ionomycin-induced NF-kB reporter in 697 B cells. 697 B-cell NF-kB luciferase reporter, 16 h. actives 0.33% (n = 330,000). inhibition, % at 4 µM; in the data active = inhibition above about 35%
VIM-2 inhibitor = inhibitors of Pseudomonas aeruginosa VIM-2 metallo-beta-lactamase; inhibition, % at 5.6 µM; actives 0.89% (n = 290,000); purified VIM-2, nitrocefin hydrolysis, epi-absorbance fluorescence; AID 1527;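 active = inhibition above the mean of all tested compounds plus 3 SD, cutoff set per screening run, cut at about 7.5% in these data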;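 note: red hydrolysis product quenches plate fluorescence so inhibitors raise well fluorescence; 0% = enzyme with DMSO and 100% = DMSO without enzyme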
Mdm2-MdmX inh = inhibitors of human Mdm2/MdmX interaction | O15151+Q00987 | SaOS-2 split-luciferase Mdm2/MdmX complementation, luminescence | inhibition, % at 8 µM | actives 3% (n = 330,000) | AID 485346;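 active = inhibition of at least 50% at 8 µM in the primary screen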
Target sequence (O15151 whole entry, looked up): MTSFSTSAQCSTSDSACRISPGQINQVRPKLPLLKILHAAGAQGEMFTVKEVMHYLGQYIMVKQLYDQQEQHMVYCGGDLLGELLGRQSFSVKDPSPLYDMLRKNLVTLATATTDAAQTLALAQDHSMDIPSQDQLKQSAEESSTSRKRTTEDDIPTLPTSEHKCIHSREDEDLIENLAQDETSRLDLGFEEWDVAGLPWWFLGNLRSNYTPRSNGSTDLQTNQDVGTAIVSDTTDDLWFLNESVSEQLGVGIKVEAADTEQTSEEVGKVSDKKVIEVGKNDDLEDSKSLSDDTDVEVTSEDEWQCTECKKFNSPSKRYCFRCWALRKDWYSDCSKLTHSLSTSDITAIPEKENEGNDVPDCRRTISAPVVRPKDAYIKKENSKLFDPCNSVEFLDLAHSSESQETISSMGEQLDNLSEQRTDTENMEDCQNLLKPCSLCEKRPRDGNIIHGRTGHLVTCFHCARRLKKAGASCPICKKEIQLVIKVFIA
Target sequence (Q00987 whole entry, looked up): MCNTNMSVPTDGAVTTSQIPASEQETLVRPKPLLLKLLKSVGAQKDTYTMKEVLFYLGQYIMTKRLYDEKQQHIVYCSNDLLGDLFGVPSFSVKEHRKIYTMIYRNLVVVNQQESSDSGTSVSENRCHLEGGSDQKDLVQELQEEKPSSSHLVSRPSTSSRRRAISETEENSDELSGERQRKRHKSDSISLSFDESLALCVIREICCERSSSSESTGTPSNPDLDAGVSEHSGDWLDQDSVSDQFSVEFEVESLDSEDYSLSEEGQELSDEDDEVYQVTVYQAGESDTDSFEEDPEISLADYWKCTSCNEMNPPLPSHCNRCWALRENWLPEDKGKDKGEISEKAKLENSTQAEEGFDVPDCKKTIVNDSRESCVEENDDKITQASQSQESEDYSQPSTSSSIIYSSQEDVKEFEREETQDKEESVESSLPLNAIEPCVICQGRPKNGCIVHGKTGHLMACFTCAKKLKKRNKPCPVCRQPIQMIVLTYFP
IMP-1 inhibitor = blocks Pseudomonas aeruginosa IMP-1 metallo-beta-lactamase. actives 0.45% (n = 290,000). purified IMP-1, nitrocefin hydrolysis, epi-absorbance fluorescence. inhibition, % at 5.6 µM;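 active = inhibition above the mean plus 3 SD of all compounds in the same screening run, cut at about 4.5% in these data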;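 note: 0% = IMP-1 with DMSO and 100% = DMSO wells lacking enzyme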
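System: Purified recombinant IMP-1 metallo-beta-lactamase enzyme | Measured by: Fluorescence quenching readout, ex 480/em 530 nm | Replication: Singlicate | Incubation: 15 min preincubation plus 25 min reaction at 25 °C | Evaluation: Percent inhibition from optical density relative to buffer-blank wells | Benchmarks: DMSO with and without IMP-1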
aSyn UTR inh = MLPCN primary screen, SNCA 5' untranslated region; alpha-synuclein 5'UTR reporter, inhibitor activity; inhibition, % (tested at 7.5 µM); actives 0.82% (n = 300,000); in the data active = inhibition above about 60%;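 note: H4 neuroglioblastoma cells stably carrying SNCA 5'UTR luciferase fusion; 0% = DMSO wells and 100% = positive control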
Mdm2-MdmX conf = human Mdm2/MdmX binding inhibition, confirmed; inhibition, % at 8 µM; luminescent assay; actives 55% (n = 10,000); shares compounds with Mdm2-MdmX inh; in the data active = inhibition above about 40%
Full FLuc ctr = inhibits full-length luciferase, flagging false Mdm2/MdmX hits. AID 504607. SaOS-2 full-length luciferase counterscreen, luminescence. inhibition, % at 8 µM. shares compounds with Mdm2-MdmX inh. actives 77% (n = 6,200);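 active = mean inhibition at 8 µM reaching about 37%, which flags the compound as non-specific, limit read from the data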;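 note: p53-null SaOS-2 cells with luciferase driven by a doxycycline-inducible promoter; compound on cells about two nights before reading with doxycycline added after day one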
Numbers without * were called inactive; ? = inconclusive; nt = not tested or not shown.

SMILES	Jurkat NFkB inh	697 NFkB inh	VIM-2 inhibitor	Mdm2-MdmX inh	IMP-1 inhibitor	aSyn UTR inh	Mdm2-MdmX conf	Full FLuc ctr
COc1ccc(CCn2nc(C)c([N+](=O)[O-])c2C)cc1	-89.8	-62.8	-0.5	11.0	-2.1	-101.0	nt	nt
O=C(/C=C/c1ccco1)NC(=S)Nc1ccc(N2CCCC2)cc1	-5.6	9.1	-0.5	61.0*	1.4	-70.3	61.9*	52.2*
CSc1nsc(SCC(=O)Nc2ccc(NC(C)=O)cc2)n1	-21.6	4.0	-2.5	3.2	2.4	-10.7	nt	nt
CC(C)c1ccc(C2C3=C(CC(C)(C)CC3=O)NC3=C2C(=O)c2ccccc23)cc1 (configuration not stated)	6.4	0.8	0.8	73.4*	-1.2	0.1	25.7	nt
Cc1cc(N/N=C/c2ccccc2[N+](=O)[O-])nc(-n2nc(C)cc2C)n1	5.5	-18.5	-5.2	53.3*	-3.4	?	36.6	43.2*
CCOC(=O)C1(CCc2ccccc2)CCN(C(=O)CN2C(=O)CSC2=O)CC1	-9.8	-19.1	-1.9	-10.2	-0.2	-38.5	nt	nt
CCOC(=O)c1nn(-c2ccc(F)cc2)c(=O)cc1OCC(=O)Nc1ccc(F)c(F)c1	12.1	3.5	nt	25.1	nt	-3.4	nt	nt
CCOC(=O)C1=C(C)Nc2ccccc2N=C1N	13.5	11.8	-2.1	-16.6	-1.5	1.3	nt	nt
CC1CCN(CCCNC(=O)c2ccc3c(=O)n(Cc4ccc(Cl)cc4)c(=S)[nH]c3c2)CC1	-16.3	-1.7	-2.7	88.1*	-2.2	-29.0	38.2	76.5*
Cn1c(=O)c2c(ncn2CC(=O)N2CCN(S(=O)(=O)c3ccccc3)CC2)n(C)c1=O	4.8	-6.8	-2.0	-5.2	-1.3	-5.9	nt	nt
COc1ccc(C(=O)N/N=C/c2ccc(OC(=O)c3ccccc3)cc2)cc1	1.0	2.8	-2.3	3.9	-3.2	-28.9	nt	nt
COc1cccc(C(=O)NCC2(c3ccc(OC)c(OC)c3)CCCC2)c1	-11.1	6.5	1.3	22.2	-1.5	35.5	nt	nt
Cc1cc(NC(c2ccc(Cl)cc2)c2ccc3cccnc3c2O)no1 (configuration not stated)	33.5	-32.3	-2.7	63.2*	-0.6	84.9*	82.1*	27.4
NC(=O)C1CCN(c2nc3c(S(=O)(=O)c4ccccc4)nnn3c3ccccc23)CC1	0.9	2.6	3.0	8.7	-0.3	-3.1	nt	nt
Cc1nn(-c2ccc(F)cc2)c2nc(N)c(C#N)c(-c3ccc(O)c(O)c3)c12	15.6	-42.1	5.7	61.1*	-1.7	23.2	29.4	nt
O=C(Nc1nc2ccccc2s1)c1cc(-c2ccccc2)nn1-c1ccccc1	-11.2	-8.5	-3.9	86.0*	-3.5	-136.6	47.0*	109.6*
COc1cccc(/C=C2\SC(=S)N(CCCC(=O)N3CCCCC3)C2=O)c1	15.9	19.9	-2.0	87.8*	-2.0	25.6	62.5*	22.9
CCN(CC)CCOC(=O)c1ccc(NC(=O)CCCN2C(=O)/C(=C/c3cccs3)SC2=S)cc1	-12.3	-19.2	3.0	59.3*	0.1	16.2	17.4	nt
Cn1ncc2c(Nc3ccccc3Cl)nc(Nc3ccccc3Cl)nc21	3.6	-2.3	-1.8	54.1*	-0.7	34.2	7.1	nt
Cc1cc(C)c2nc(NNC(=O)c3ccc(S(=O)(=O)N4CC(C)CC(C)C4)cc3)sc2c1 (configuration not stated)	-12.9	-15.6	-5.1	83.9*	-4.1	71.9*	69.7*	23.2
O=C(CSc1nc(C2CC2)nc2ccccc12)Nc1ccccc1	-5.3	-0.2	-4.9	30.4	-2.5	-8.0	nt	nt
O=C(Nc1ccc(Cl)cc1)c1nc[nH]c1C(=O)NCCCNC(=O)c1[nH]cnc1C(=O)Nc1ccc(Cl)cc1	2.1	30.7	nt	97.1*	nt	nt	-5.1	nt
CC1(C)C(=O)Nc2ccccc2N1C(=O)COC(=O)/C=C/c1ccc(OC(F)F)cc1	-3.1	2.0	nt	30.4	nt	0.2	nt	nt
Cc1cc(SCc2ccc(Cl)cc2Cl)nc(=O)[nH]1	17.5	-4.2	-3.1	53.1*	-1.3	-14.7	30.2	nt
COc1cc(C(=O)Nc2c(C)cc(C)cc2C)c(Br)c(OC)c1OC	-25.3	-7.1	-2.6	-9.4	1.1	-10.2	nt	nt

From PubChem BioAssay
